Assay [1] has as its target Myeloperoxidase (Homo sapiens) (UniProt P05164). Nature of the assay: he effect on oxygen consumed in the presence of MPO-H2O2.
Assay [2] deals with L1210. In words: Compound was tested for its antitumor activity against murine leukemia L1210 cells in vitro, expressed as ID50. Particulars: Mus musculus, read-out: ID50 (the source's name). It counts as functional. A digest of the protocol: (§1)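 L1210 murine leukemia cells were grown in culture with drug for 48 h. ID50 is the drug concentration that cuts the rate of cell multiplication by 50% compared with untreated controls.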

Assay [3] deals with L1210. Nature of the assay: Compound was tested for its cytotoxic activity against murine leukemia L1210 cells in mice after intraperitoneal treatment, expressed as LD0 (highest nonlethal dose). The class given is functional, Mus musculus. A digest of the protocol:
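Highest nonlethal dose (LD0) found for each drug after a single intraperitoneal injection into DBA/2 or Swiss mice.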

Assay [4] deals with Mus musculus. Nature of the assay: Increase in life span over controls (10e5 cells) in mice after intraperitoneal treatment of the compound. The class given is functional. Further details: concentration or dose not given beside the values. A digest of the protocol: (§2)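 DBA/2 mice were inoculated with 10⁵ L1210 leukemia cells and given a single intraperitoneal injection of drug. Survival was compared with untreated controls as increase in life span, ILS = [(T − C)/C] × 100. An antitumor effect was counted significant at ILS ≥ 25%.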

Assay [5] deals with Myeloperoxidase (Homo sapiens) (UniProt P05164). Nature of the assay: The effect on NADH oxidation in the presence of MPO-H2O2.
The target is the same in assay [6]. Nature of the assay: The effect on oxygen consumed in the presence of MPO-H2O2.
Assay [7] deals with L1210. In words: The compound is tested for its antitumor activity against murine leukemia L1210 cells in vitro, expressed as ID50. Particulars: Mus musculus, read-out: ID50 (the source's name). It counts as functional. A digest of the protocol:
as §1

Assay [8] relates to L1210. Nature of the assay: The compound is tested for its cytotoxic activity against murine leukemia L1210 cells in mice after intraperitoneal treatment, expressed as LD0 (highest nonlethal dose). It counts as functional, Mus musculus.
The target in assay [9] is Myeloperoxidase (Homo sapiens) (UniProt P05164). In words: The effect on NADH oxidation in the presence of MPO-H2O2 at pH 6.0.
Assay [10] shares this target. Nature of the assay: The effect on oxygen uptake in the presence of MPO-H2O2 at pH 7.8.
For assay [11] the target is unchanged. In words: The effect on oxygen uptake in the presence of MPO-H2O2 without the compound at pH 8.3.
Assay [12] shares this target. Nature of the assay: The effect on NADH oxidation in the presence of MPO-H2O2. The source holds these as a separate data set.
Assay [13] shares this target. Nature of the assay: The effect on oxygen uptake in the presence of MPO-H2O2 at pH 8.3.
For assay [14] the target is unchanged. Nature of the assay: The effect on NADH oxidation in the presence of MPO-H2O2 at pH 7.4.
For assay [15] the target is unchanged. In words: The effect on NADH oxidation in the presence of MPO-H2O2 without the compound.
Assay [16] shares this target. In words: The effect on NADH oxidation in the presence of MPO-H2O2 without compound at pH 7.8.
Assay [17] has the same target. Nature of the assay: The effect on oxygen uptake in the presence of MPO-H2O2 without the compound at pH 6.0.
Assay [18] shares this target. Nature of the assay: The effect on NADH oxidation in the presence of MPO-H2O2 at pH 8.3.
Assay [19] has the same target. Nature of the assay: The effect on oxygen uptake in the presence of MPO-H2O2 at pH 7.4.
Assay [20] has the same target. Nature of the assay: The effect on NADH oxidation in the presence of MPO-H2O2 at pH 7.8.
Assay [21] has the same target. In words: The effect on NADH oxidation in the presence of MPO-H2O2 without the compound at pH 6.0.
Assay [22] has the same target. Nature of the assay: The effect on oxygen uptake in the presence of MPO-H2O2 without the compound at pH 6.8.
Assay [23] shares this target. Nature of the assay: The effect on NADH oxidation in the presence of MPO-H2O2 without the compound at pH 8.3.
The target is the same in assay [24]. Nature of the assay: The effect on oxygen uptake in the presence of MPO-H2O2 without the compound at pH 7.4.
The target is the same in assay [25]. Nature of the assay: The effect on NADH oxidation in the presence of MPO-H2O2 at pH 6.8.
The target is the same in assay [26]. Nature of the assay: The effect on oxygen uptake in the presence of MPO-H2O2 at pH 6.0.
Assay [27] shares this target. In words: The effect on NADH oxidation in the presence of MPO-H2O2 without compound at pH 7.4.
Assay [28] has the same target. In words: The effect on oxygen uptake in the presence of MPO-H2O2 at pH 6.8.
The target is the same in assay [29]. Nature of the assay: The effect on oxygen uptake in the presence of MPO-H2O2 without the compound at pH 7.8.
Assay [30] relates to Mus musculus. In words: Increase in life span over control (10e5 cells) in mice after intraperitoneal treatment of the compound. The class given is functional. A digest of the protocol: as §2

With `Cc1c2cc[n+](C)cc2c(C)c2c1[nH]c1ccccc12`, the Oxygen consumed in assay [1] was found to be 0 nM/min. Besides, the IC50 in the assay on L1210 [2] turned out to be 1680 nM. The LD0 in the assay on L1210 [3] worked out at 12.5 mg/kg. For the same compound, the ILS – broadly, the gain in survival time of treated over control animals, in per cent – in the assay with Mus musculus [4] is listed as 18%. In addition, the NADH oxidized in assay [5] came to 0 nM/min.

`COc1ccc2[nH]c3c(C)c4ccncc4c(C)c3c2c1`: in [6], the Oxygen consumed was determined as 0 nM/min. The IC50 in the assay on L1210 [7] was determined as 600 nM. The LD0 in the assay on L1210 [8] stood at 70 mg/kg. The ILS with Mus musculus [4] was 70%. In assay [5], the NADH oxidized came out at 0.22 nM/min.

Turning to `Cc1c2ccncc2c(C)c2c1[nH]c1ccc(O)cc12`, the NADH oxidation in [9] came to 5.5 nM/min; in assay [14] it was 10.2 nM/min; in [15], 0.5 nM/min; in assay [16] it was 0 nM/min; in [18], 6.5 nM/min; in [20] it was 7.2 nM/min. Moreover, the NADH oxidation in assay [23] worked out at 0 nM/min; in [25], 7.8 nM/min; in [27], 0 nM/min. The Oxygen uptake in assay [10] turned out to be 0 nM/min; in assay [11], 0 nM/min; in assay [13], 0 nM/min; in [17], 0.52 nM/min; in assay [19] it was 0 nM/min; in [22] it was 0.28 nM/min. Besides, the Oxygen uptake in [24], in assay [26], in assay [28] and in assay [29] was 0 nM/min throughout. Besides, the Oxygen consumed in assay [12] amounted to 0 nM/min. In the assay on L1210 [2], the IC50 worked out at 15 nM. The same compound displayed an LD0 with L1210 [3] of 50 mg/kg. The same compound had an ILS with Mus musculus [4] of 53%. The NADH oxidized in assay [21] was 1.2 nM/min; in assay [5] it was 10.5 nM/min.

Take `Cc1c2c[n+](C)ccc2c(C)c2c1c1cc(O)ccc1n2C`: in the assay with L1210 [2], the IC50 worked out at 41 nM. For the same compound, in assay [6], the Oxygen consumed was determined as 7.7 nM/min. In the assay on Mus musculus [30], the ILS came to 78%. Also, in the assay with L1210 [3], the LD0 came out at 15 mg/kg. In addition, the NADH oxidized in assay [5] is 16.15 nM/min.

On to `Cc1c2ccncc2c(C)c2c1[nH]c1ccccc12` [ELLIPTECINE], for which the IC50 in the assay with L1210 [2] was 990 nM. The Oxygen consumed in [6] was 0 nM/min. Also, in the assay on L1210 [3], the LD0 was 50 mg/kg. This compound gave an ILS with Mus musculus [4] of 68%. Moreover, in assay [5], the NADH oxidized is 0 nM/min.

Consider `Cc1c2cc[n+](C)cc2c(C)c2c1[nH]c1ccc(O)cc12` [ELLIPTINIUM], for which the IC50 in the assay with L1210 [2] was found to be 50 nM. For the same compound, in [6], the Oxygen consumed is 0 nM/min. This compound returned an LD0 with L1210 [3] of 5 mg/kg. For the same compound, the ILS in the assay on Mus musculus [4] was found to be 62%. Also, the NADH oxidized in [5] turned out to be 12.2 nM/min.

For the origin of these results see ChEMBL document CHEMBL1121796, “Bioactivation of the antitumor drugs 9-hydroxyellipticine and derivatives by a peroxidase-hydrogen peroxide system” (1981).
